According to ChEMBL document CHEMBL1926589, “2-Anilinonicotinyl linked 2-aminobenzothiazoles and [1,2,4]triazolo[1,5-b] [1,2,4]benzothiadiazine conjugates as potential mitochondrial apoptotic inducers” (Bioorg Med Chem, 2011):

How the values were obtained:
Assay type in all cases: functional
Details in all cases: read-out: GI
HEp-2 = assay: Growth inhibition of human Hep2 cells at 10 uM by sulforhodamine B assay
Method in brief: (§1)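 Single-dose 10 µM screen by sulforhodamine B assay, reported as percent inhibition of cell proliferation. Cells grown in medium with 10% heat-inactivated FBS at 37 °C, 5% CO2, and treated at about 70% confluence or in log phase. Compounds dissolved in DMSO; controls received vehicle (<0.5% v/v).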

SW-620 = assay: Growth inhibition of human SW620 cells at 10 uM by sulforhodamine B assay; method in brief: as §1
IMR-32 = assay: Growth inhibition of human IMR32 cells at 10 uM by sulforhodamine B assay; method in brief: as §1
A549 = assay: Growth inhibition of human A549 cells at 10 uM by sulforhodamine B assay; method in brief: as §1
[1] = Growth inhibition of human 502713 cells at 10 uM by sulforhodamine B assay; method in brief: as §1
SiHa = assay: Growth inhibition of human SiHa cells at 10 uM by sulforhodamine B assay; method in brief: as §1
OVCAR-5 = assay: Growth inhibition of human OVCAR5 cells at 10 uM by sulforhodamine B assay; method in brief: as §1
SK-N-SH = assay: Growth inhibition of human SK-N-SH cells at 10 uM by sulforhodamine B assay; method in brief: as §1
HCT-15 = assay: Growth inhibition of human HCT15 cells at 10 uM by sulforhodamine B assay; method in brief: as §1
DU-145 = assay: Growth inhibition of human DU145 cells at 10 uM by sulforhodamine B assay; method in brief: as §1

Row | SMILES | inhibition of growth at 10 µM (HEp-2) | inhibition of growth at 10 µM (SW-620) | inhibition of growth at 10 µM (IMR-32) | inhibition of growth at 10 µM (A549) | inhibition of growth at 10 µM [1] | inhibition of growth at 10 µM (SiHa) | inhibition of growth at 10 µM (OVCAR-5) | inhibition of growth at 10 µM (SK-N-SH) | inhibition of growth at 10 µM (HCT-15) | inhibition of growth at 10 µM (DU-145)
1 | COc1ccc2nc(NC(=O)c3cccnc3Nc3ccc(F)cc3)sc2c1 | 32% | 21% | 2% | 5% | 2% | 35% | 3% | 24% | 0% | 32%
2 | COc1ccc(Nc2ncccc2-c2nc3n(n2)S(=O)(=O)c2ccccc2N3C)cc1 | 13% | 24% | 15% | 70% | 13% | 11% | 4% | 20% | 0% | 8%
3 | COc1ccc2nc(NC(=O)c3cccnc3Nc3ccc(Cl)cc3)sc2c1 | 13% | 15% | 24% | 10% | 10% | 31% | 10% | 23% | 44% | 25%
4 | O=c1[nH]cc(F)c(=O)[nH]1 [FLUOROURACIL] | – | 76% | 71% | – | 21% | 44% | 22% | 7% | 44% | –
5 | CN1c2ccccc2S(=O)(=O)n2nc(-c3cccnc3Nc3ccccc3)nc21 | 0% | 32% | 0% | 39% | 30% | 0% | 15% | 0% | 0% | 8%
6 | COc1ccc2nc(NC(=O)c3cccnc3Nc3ccccc3)sc2c1 | 33% | 29% | 26% | 9% | 11% | 63% | 6% | 26% | 0% | 25%
7 | COc1ccc(Nc2ncccc2C(=O)Nc2nc3ccc(OC)cc3s2)cc1 | 0% | 43% | 40% | 20% | 21% | 55% | 8% | 44% | 0% | 22%
8 | COc1ccc(Nc2ncccc2-c2nc3n(n2)S(=O)(=O)c2ccccc2N3c2ccccc2)cc1 | 10% | 14% | 0% | 0% | 2% | 0% | 2% | 0% | 0% | 5%
9 | O=C(Nc1nc2ccc([N+](=O)[O-])cc2s1)c1cccnc1Nc1ccc(F)c(Cl)c1 | 61% | 34% | 3% | 78% | 28% | 13% | 3% | 3% | 0% | 9%
10 | CN1c2ccccc2S(=O)(=O)n2nc(-c3cccnc3Nc3cc(F)c(F)c(F)c3)nc21 | 0% | 34% | 28% | 14% | 26% | 15% | 8% | 18% | 9% | 13%
11 | O=S1(=O)c2ccccc2N(c2ccccc2)c2nc(-c3cccnc3Nc3ccc(Cl)cc3Cl)nn21 | 25% | 27% | 11% | 66% | 19% | 23% | 8% | 23% | 0% | 20%
12 | COc1ccc2nc(NC(=O)c3cccnc3Nc3cc(F)c(F)c(F)c3)sc2c1 | 7% | 52% | 55% | 6% | 43% | 63% | 25% | 47% | 21% | 28%
13 | COc1ccc2nc(NC(=O)c3cccnc3Nc3ccc(Cl)cc3Cl)sc2c1 | 17% | 10% | 6% | 0% | 4% | 16% | 4% | 14% | 24% | 17%
14 | CC(=O)O[C@H]1C(=O)[C@@]2(C)[C@H]([C@H](OC(=O)c3ccccc3)[C@]3(O)C[C@H](OC(=O)[C@H](O)[C@@H](NC(=O)c4ccccc4)c4ccccc4)C(C)=C1C3(C)C)[C@]1(OC(C)=O)CO[C@@H]1C[C@@H]2O [PACLITAXEL] | – | 73% | 46% | 41% | 59% | 49% | 51% | 20% | 37% | 42%
15 | O=S1(=O)c2ccccc2N(c2ccccc2)c2nc(-c3cccnc3Nc3cc(F)c(F)c(F)c3)nn21 | 52% | 22% | 48% | 3% | 14% | 26% | 2% | 16% | 0% | 14%
16 | O=S1(=O)c2ccccc2N(c2ccccc2)c2nc(-c3cccnc3Nc3ccccc3)nn21 | 0% | 23% | 56% | 0% | 21% | 23% | 3% | 20% | 0% | 10%
17 | CN1c2ccccc2S(=O)(=O)n2nc(-c3cccnc3Nc3ccc(Cl)cc3)nc21 | 0% | 34% | 3% | 28% | 28% | 13% | 10% | 3% | 0% | 9%
